Experimental data pooled from the literature.
Compare with care: the assays were run in different laboratories.
HRH2: Histamine H2 receptor (HRH2, Homo sapiens, UniProt P25021)
Tspo: Translocator protein (Tspo, Rattus norvegicus, UniProt P16257)
ADRA1A: Alpha-1A adrenergic receptor (ADRA1A, Homo sapiens, UniProt P35348)

| Compound | target | effect on | action | method | setting | Ki |
| --- | --- | --- | --- | --- | --- | --- |
| O=C(O)c1cc(O)c2c(c1)C(=O)c1cc(O)cc(O)c1C2=O | Amine oxidase [flavin-containing] A (MAOA, Homo sapiens, UniProt P21397) | enzyme activity | inhibitor |  |  | 38600 nM |
| CC(C)c1nc2cc(OCCCCN3CCN(c4cccc5c4OCCO5)CC3)ccc2s1 | HRH2 | ligand displacement |  | radioligand |  | 240 nM |
| CNC(=O)[C@@]12C[C@@H]1[C@@H](n1ccc3c(NC)ncnc31)[C@H](O)[C@@H]2O | Tspo | ligand displacement |  | radioligand |  | > 10000 nM |
| CC1(C)C=Cc2c(cc3oc(-c4ccccc4)c(O)c(=O)c3c2O)O1 | Peroxisome proliferator-activated receptor delta (PPARD, Homo sapiens, UniProt Q03181) | ligand displacement |  | TR-FRET |  | 1300 nM |
| Oc1cccc(Nc2nc(-c3ccc(F)cc3F)cs2)c1 | Kappa-type opioid receptor (Oprk1, Rattus norvegicus, UniProt P34975) | cell-free assay |  | radioligand |  | 2200 nM |
| CC1=C(/C=C/C(C)=C/C=C/C(C)=C/c2cc(/C=C/C=C(C)/C=C/C3=C(C)CCCC3(C)C)cc[n+]2CCO)C(C)(C)CCC1 | Sterol 26-hydroxylase, mitochondrial (CYP27A1, Homo sapiens, UniProt Q02318) | enzyme activity | inhibitor |  |  | 2900 nM |
| CNC(=O)[C@@]12C[C@@H]1[C@@H](n1cnc3c(NC)nc(C#Cc4ccc(F)c(F)c4)nc31)[C@H](O)[C@@H]2O | Tspo | ligand displacement |  | radioligand |  | > 10000 nM |
| CCCCN1CCC(COC(=O)c2ccc(N)c(OCF)c2)CC1 | ADRA1A | cell-free assay |  | radioligand |  | > 10000 nM |
| O=C(c1cccc(/N=N/c2cccc(OCCCN3CCCCC3)c2)c1)N1CCCC1 | HRH2 | ligand displacement |  | radioligand |  | > 10000 nM |
| CNC(=O)[C@@]12C[C@@H]1[C@@H](n1cnc3c(NC)nc(C#Cc4ccccc4Cl)nc31)[C@H](O)[C@@H]2O | Tspo | ligand displacement |  | radioligand |  | > 10000 nM |
| OCCCN1CC[C@@H]2C[C@H]1c1cc(-c3ccc(C(F)(F)F)cc3)ccc12 | ADRA1A | ligand displacement |  | radioligand |  | 1990 nM |
| O=C1c2ccccc2CCN1CCCCN1CCN(c2ccccn2)CC1 | ADRA1A | ligand displacement |  | radioligand |  | 555 nM |
| CCc1nc2cc(OCCCCN3CCC(c4cccc(Cl)c4Cl)CC3)ccc2s1 | HRH2 | ligand displacement |  | radioligand |  | 2100 nM |
| COc1ccccc1N1CCN(CCCCN2CCc3ccccc3C2=O)CC1 | ADRA1A | ligand displacement |  | radioligand |  | 11.1 nM |
| C[C@H]1Oc2cc(cnc2N)-c2c(nn(C)c2C#N)CN(C)C(=O)c2ccc(F)cc21 | Focal adhesion kinase 1 (PTK2, Homo sapiens, UniProt Q05397) | cell-free assay |  |  | lysate | 10.3 nM |
| CCCCC(=O)[C@@]12C[C@@H]1[C@@H](n1ccc3c(NC)nc(C#Cc4ccc(Cl)s4)nc31)[C@H](O)[C@@H]2O | Tspo | ligand displacement |  | radioligand |  | > 10000 nM |
